Experiments:
[1] = molecular target: Neuronal acetylcholine receptor; alpha4/beta2 (Rattus norvegicus, UniProt P09483+P12390); test: Displacement of [3H]epibatidine from alpha4beta2 nAChR in rat cortical membranes by beta counting relative to acetylcholine; format: cell membranes, Membrane
Outline: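 Rat cortex membranes pre-incubated with […] to block α7 sites. Then 30 min r.t. with test compound (10 pM–10 mM), then overnight at 4 °C with 0.075 nM [3H]epibatidine. Nonspecific binding with 100 nM unlabelled epibatidine. Filtered on PEI-soaked GF/C filters and washed; beta counting. Ki fitted from three competition experiments by non-linear least squares; >100 mM when no inhibition up to 100 mM.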

[2] = molecular target: Neuronal acetylcholine receptor; alpha3/beta4 (Homo sapiens, UniProt P30926+P32297); test: Displacement of [3H]epibatidine from alpha3beta4 nAChR expressed in human HEK293 cells by beta liquid scintillation counting; format: cell-based
Outline: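 HEK 293 cells transiently transfected with α3 and β4 cDNAs by JetPEI and harvested after 48 h. Compound pre-incubated 5 min, then overnight at 4 °C with 0.25 nM [3H]epibatidine in Tris-HCl pH 7 buffer with 2 mg/ml BSA. Nonspecific binding with 100 nM cold epibatidine. Cells washed seven times with ice-cold PBS; liquid scintillation counting.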

[3] = molecular target: Neuronal acetylcholine receptor subunit alpha-7 (Rattus norvegicus, UniProt Q05941); test: Displacement of [125I]-alpha-bungarotoxin from alpha7 nAChR in rat cortical membranes by gamma counting; format: cell membranes, Membrane
Outline: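 Rat cortex membranes (two rats per experiment, homogenized and centrifuged twice at 60,000g) in Tris-HCl buffer pH 7 with protease inhibitors. Pre-incubated 30 min r.t. with test compound (10 pM–10 mM), then overnight at r.t. with 1 nM [125I]α-bungarotoxin. Nonspecific binding with […]. Filtered on polyethylenimine-soaked GF/C filters; gamma counting. Ki fitted from three competition experiments by non-linear least squares; >100 mM when no inhibition up to 100 mM.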

[4] = molecular target: Neuronal acetylcholine receptor subunit alpha-7 (Homo sapiens, UniProt P36544); test: Agonist activity at human alpha7 nAChR expressed in rat GH4C1 cells assessed as maximal electric current amplitude at 1 mM by whole-cell patch clamp electrophysiology assay relative to acetylcholine; format: functional, cell-based, GH4-C1; settings: for Activity: GH4-C1
Outline: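 GH4C1 cells stably transfected with human α7 subunit; whole-cell patch clamp, holding potential −70 mV, fast gravity-driven perfusion exchanger. Compound applied at 1 mM; current amplitude normalized to that from ACh 1 mM on the same cell. n = 8–12 cells.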

Chain of Neuronal acetylcholine receptor subunit alpha-7 (Rattus norvegicus, UniProt Q05941) (Q05941 whole entry): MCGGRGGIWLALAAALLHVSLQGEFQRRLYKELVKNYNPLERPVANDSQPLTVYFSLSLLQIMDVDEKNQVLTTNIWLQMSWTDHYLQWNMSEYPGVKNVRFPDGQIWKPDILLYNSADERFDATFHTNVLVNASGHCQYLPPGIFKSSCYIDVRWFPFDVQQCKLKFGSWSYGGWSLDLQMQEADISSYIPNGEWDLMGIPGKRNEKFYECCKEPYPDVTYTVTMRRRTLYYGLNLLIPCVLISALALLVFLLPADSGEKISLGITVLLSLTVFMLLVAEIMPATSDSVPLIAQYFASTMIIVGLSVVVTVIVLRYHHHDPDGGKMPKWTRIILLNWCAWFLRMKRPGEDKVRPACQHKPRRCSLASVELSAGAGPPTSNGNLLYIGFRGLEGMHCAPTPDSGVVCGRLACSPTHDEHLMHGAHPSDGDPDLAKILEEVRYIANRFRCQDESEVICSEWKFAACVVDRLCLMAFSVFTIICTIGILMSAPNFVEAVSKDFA
Chain of Neuronal acetylcholine receptor; alpha3/beta4 (P30926 whole entry): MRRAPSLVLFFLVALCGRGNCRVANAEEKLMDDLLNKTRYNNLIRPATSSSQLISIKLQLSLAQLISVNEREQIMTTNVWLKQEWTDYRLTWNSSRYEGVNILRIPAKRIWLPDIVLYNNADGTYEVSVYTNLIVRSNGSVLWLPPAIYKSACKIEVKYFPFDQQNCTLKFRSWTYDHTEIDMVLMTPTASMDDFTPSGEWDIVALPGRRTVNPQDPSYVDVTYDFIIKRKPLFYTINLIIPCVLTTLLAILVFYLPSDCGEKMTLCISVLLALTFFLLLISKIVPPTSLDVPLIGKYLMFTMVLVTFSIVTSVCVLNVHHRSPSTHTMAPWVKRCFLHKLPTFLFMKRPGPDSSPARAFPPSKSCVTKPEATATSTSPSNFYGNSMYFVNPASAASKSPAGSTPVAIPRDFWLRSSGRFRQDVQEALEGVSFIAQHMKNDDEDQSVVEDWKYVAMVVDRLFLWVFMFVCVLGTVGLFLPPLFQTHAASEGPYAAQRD
Chain of Neuronal acetylcholine receptor; alpha3/beta4 (P32297 whole entry): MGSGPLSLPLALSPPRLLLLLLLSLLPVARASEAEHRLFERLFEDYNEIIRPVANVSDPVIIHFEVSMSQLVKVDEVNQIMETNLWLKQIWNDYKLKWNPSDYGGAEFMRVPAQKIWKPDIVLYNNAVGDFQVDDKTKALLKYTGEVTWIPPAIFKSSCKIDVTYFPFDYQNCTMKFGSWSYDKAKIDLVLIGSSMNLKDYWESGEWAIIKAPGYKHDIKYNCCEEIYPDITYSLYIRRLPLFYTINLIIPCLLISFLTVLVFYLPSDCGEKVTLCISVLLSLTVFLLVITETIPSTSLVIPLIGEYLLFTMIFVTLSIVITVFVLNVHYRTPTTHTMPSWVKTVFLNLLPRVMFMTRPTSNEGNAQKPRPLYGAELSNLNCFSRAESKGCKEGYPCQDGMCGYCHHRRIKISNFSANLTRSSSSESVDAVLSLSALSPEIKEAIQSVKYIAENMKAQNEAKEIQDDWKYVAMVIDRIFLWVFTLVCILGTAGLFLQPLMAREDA
Chain of Neuronal acetylcholine receptor subunit alpha-7 (Homo sapiens, UniProt P36544) (P36544 whole entry, the tested form may be a part): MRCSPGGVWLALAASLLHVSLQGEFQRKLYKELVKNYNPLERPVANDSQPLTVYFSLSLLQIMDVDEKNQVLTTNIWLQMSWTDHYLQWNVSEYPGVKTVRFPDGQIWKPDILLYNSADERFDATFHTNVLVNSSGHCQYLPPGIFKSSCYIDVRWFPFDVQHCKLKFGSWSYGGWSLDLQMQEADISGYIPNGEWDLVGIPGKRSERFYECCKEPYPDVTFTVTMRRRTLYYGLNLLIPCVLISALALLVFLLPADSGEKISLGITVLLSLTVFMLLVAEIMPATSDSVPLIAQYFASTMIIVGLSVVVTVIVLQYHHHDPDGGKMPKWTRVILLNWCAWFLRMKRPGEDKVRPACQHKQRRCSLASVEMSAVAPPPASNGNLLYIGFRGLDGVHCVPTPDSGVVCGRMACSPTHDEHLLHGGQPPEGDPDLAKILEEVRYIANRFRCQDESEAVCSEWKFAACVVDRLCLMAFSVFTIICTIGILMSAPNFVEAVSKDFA
Chain of Neuronal acetylcholine receptor; alpha4/beta2 (P09483 whole entry): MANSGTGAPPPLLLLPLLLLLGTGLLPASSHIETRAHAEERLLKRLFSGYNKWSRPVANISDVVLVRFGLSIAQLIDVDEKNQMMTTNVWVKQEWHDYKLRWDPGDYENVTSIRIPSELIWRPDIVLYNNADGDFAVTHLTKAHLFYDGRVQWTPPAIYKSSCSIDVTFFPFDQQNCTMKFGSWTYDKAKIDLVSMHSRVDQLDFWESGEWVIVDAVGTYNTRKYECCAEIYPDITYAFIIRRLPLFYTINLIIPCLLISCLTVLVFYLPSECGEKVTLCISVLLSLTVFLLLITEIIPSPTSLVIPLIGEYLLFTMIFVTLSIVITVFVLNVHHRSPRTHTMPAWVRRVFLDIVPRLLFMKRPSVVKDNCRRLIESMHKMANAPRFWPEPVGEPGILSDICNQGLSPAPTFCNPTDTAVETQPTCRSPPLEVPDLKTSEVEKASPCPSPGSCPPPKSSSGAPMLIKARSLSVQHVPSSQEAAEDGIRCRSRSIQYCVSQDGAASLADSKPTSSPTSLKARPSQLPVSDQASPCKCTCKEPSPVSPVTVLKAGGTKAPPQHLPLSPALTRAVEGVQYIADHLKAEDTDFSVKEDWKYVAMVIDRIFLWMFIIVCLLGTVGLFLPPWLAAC
Chain of Neuronal acetylcholine receptor; alpha4/beta2 (P12390 whole entry): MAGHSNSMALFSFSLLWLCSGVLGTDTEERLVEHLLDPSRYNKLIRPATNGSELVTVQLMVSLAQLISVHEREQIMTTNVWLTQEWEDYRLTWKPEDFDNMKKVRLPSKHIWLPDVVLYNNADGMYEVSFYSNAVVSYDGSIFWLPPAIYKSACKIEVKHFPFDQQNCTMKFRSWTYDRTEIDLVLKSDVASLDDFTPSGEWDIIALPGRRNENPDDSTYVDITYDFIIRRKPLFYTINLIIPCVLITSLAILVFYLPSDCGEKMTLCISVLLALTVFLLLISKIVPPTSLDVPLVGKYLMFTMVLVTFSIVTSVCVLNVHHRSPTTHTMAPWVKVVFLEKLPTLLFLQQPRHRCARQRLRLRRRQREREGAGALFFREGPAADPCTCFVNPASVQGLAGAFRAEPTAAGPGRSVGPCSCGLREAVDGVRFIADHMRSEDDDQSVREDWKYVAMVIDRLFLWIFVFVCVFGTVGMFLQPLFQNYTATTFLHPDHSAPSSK

| SMILES | Ki [1] | Ki [2] | Ki [3] | EC50 [4] | Activity [4] |
| --- | --- | --- | --- | --- | --- |
| BrC1=NOC2(C1)CN1CCC2C1 (racemic) | 5 µM | 13 µM | 0.23 µM | 84.1 µM | 76% |
| c1ccc(C2=NOC3(CCCNC3)C2)cc1 (racemic) | > 100 µM | 43 µM | 4.5 µM |  |  |
| C[N+]12CCC(C1)C1(CC(Br)=NO1)C2 (racemic) | 22 µM |  | 6.2 µM |  |  |
| COC1=NOC2(C1)C[N+]1(C)CCC2CC1 (racemic) | 175 µM |  | 0.0914 µM |  |  |
| C[N+]12CCC(C1)C1(CC(c3ccccc3)=NO1)C2 (racemic) | 38 µM |  | 5.1 µM |  |  |
| C[N+]1(C)CCCC2(CC(c3ccccc3)=NO2)C1 (racemic) | > 100 µM | 6.6 µM | 0.7 µM |  | 26% |
| C[N+]1(C)CCCC2(CC(Br)=NO2)C1 (racemic) | 50 µM |  | 3.7 µM |  |  |
| COC1=NOC2(CCC[N+](C)(C)C2)C1 (racemic) | 94 µM |  | 13 µM |  |  |
| COC1=NOC2(C1)CN1CCC2C1 (racemic) | 16 µM | 46 µM | 0.42 µM |  |  |
| c1ccc(C2=NOC3(C2)CN2CCC3C2)cc1 (racemic) | 53 µM | 16 µM | 3.6 µM |  |  |
| BrC1=NOC2(C1)CN1CCC2CC1 (racemic) | 0.64 µM |  | 0.0135 µM |  |  |
| CN1CCCC2(CC(Br)=NO2)C1 (racemic) | 44 µM |  | 6.6 µM |  |  |
| CN1CCCC2(CC(c3ccccc3)=NO2)C1 (racemic) | > 100 µM |  | 30 µM |  |  |
| COC1=NOC2(CCCNC2)C1 (racemic) | > 100 µM | 75 µM | 3.7 µM |  |  |
| COC1=NOC2(CCCN(C)C2)C1 (racemic) | > 100 µM | 91 µM | 5.5 µM |  | 7% |
| COC1=NOC2(C1)CN1CCC2CC1 (racemic) | 7.9 µM |  | 0.0142 µM |  |  |
| c1ccc(C2=NOC3(C2)CN2CCC3CC2)cc1 (racemic) | 22 µM |  | 0.025 µM |  |  |
| COC1=NOC2(C1)C[N+]1(C)CCC2C1 (racemic) | 20 µM |  | 2.9 µM |  |  |
| BrC1=NOC2(CCCNC2)C1 (racemic) | 58 µM |  | 4.3 µM |  |  |
| C[N+]12CCC(CC1)C1(CC(Br)=NO1)C2 (racemic) | 32.5 µM |  | 0.109 µM |  |  |
